Screening results: PubChem BioAssay, several laboratories
EBI2 antag – blocks human EBI2 receptor beta-arrestin signaling. P32249. inhibition, % at 5 µM. 360,000 tested, 0.81% active. EBI2 beta-arrestin recruitment, luminescence, 7a,25-OHC stimulated; in the data active = inhibition above about 38%;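 note: enzyme fragment complementation signal reports receptor beta-arrestin coupling in cells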
CCR6 antagonist – antagonists of human CCR6 receptor; P51684; CHO-K1 CCR6 PathHunter beta-arrestin, luminescence, CCL20-stimulated; inhibition, % at 20 µM; 340,000 tested, 0.49% active;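 active = compounds whose inhibition of the agonist-driven luminescence signal at 20 µM reaches about 50%, limit read from the data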;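 note: cells stimulated with CCL20 at 14 nM final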
APJ antag – antagonists of human APJ apelin receptor | P35414 | CHO-K1 APJ beta-arrestin complementation, luminescence | inhibition, % at 20 µM | 330,000 tested, 0.32% active | AID 2521;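 active = inhibition above about 40% at 20 µM, limit read from the data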;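 note: cells challenged with 10 nM apelin-13 agonist together with compound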
Target sequence (P35414 whole entry, looked up): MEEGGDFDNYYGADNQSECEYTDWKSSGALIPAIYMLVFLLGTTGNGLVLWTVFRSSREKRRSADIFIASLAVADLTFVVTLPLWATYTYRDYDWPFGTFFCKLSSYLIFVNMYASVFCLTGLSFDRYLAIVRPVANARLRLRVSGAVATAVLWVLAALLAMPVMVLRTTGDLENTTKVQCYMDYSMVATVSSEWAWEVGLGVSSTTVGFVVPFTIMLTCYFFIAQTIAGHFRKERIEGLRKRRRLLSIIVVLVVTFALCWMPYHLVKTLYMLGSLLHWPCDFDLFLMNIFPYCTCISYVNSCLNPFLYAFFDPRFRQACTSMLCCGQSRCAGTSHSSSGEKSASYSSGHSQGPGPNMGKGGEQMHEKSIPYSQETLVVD
CXCR6 inh – CXCR6 (human) receptor inhibition | O00574 | CHO-K1 PathHunter CXCR6 beta-arrestin, luminescence | inhibition, % at 20 µM | 360,000 tested, 0.36% active; in the data active = inhibition above about 34%, passing the limit was not always enough;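 note: antagonist mode with CXCL16 agonist at 10 nM final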
Target sequence (O00574 whole entry, looked up): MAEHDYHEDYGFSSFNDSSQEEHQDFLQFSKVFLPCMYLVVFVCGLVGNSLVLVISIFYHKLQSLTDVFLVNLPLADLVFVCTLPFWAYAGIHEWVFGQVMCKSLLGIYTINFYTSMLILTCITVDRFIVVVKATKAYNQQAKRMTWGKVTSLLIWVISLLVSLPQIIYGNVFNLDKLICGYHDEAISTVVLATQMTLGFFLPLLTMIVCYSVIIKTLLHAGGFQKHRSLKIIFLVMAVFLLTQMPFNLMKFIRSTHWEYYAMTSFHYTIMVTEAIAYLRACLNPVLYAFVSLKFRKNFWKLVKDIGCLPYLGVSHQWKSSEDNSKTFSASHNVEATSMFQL
APJ agonist – APJ receptor agonism; P35414; CHO-K1 APJ PathHunter beta-arrestin, luminescence; 0% DMSO wells, 100% apelin; activation, % at 20 µM; 330,000 tested, 0.11% active; AID 2520;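 active = activation more than six SD over the plate average, tested at 20 µM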
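Material: engineered CHO-K1 APJ arrestin reporter cells; amount: 1000 CHO-K1 reporter cells seeded per well; incubation: compound stimulation 90 min at 25 °C, detection 60 min; signal: luminescent beta-gal fragment complementation, chemiluminescent substrate; read-out basis: APJ agonist activity; controls: DMSO-only wells as negative, 10 nM Apelin-13 as positive control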
Beta2AR agonist – agonists of human beta-2 adrenergic receptor inducing internalization | P07550 | Am2.2-beta2AR cells, FAP receptor internalization, flow cytometry | response, % (no concentration beside the values) | 340,000 tested, 0.43% active;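 active = response above a set limit, near 3 SD of response in nonfluorescent compounds, cut at about 42% in these data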
CXCR6 confirm – CXCR6 antagonism confirmation, single concentration | inhibition, % at 20 µM | shares compounds with CXCR6 inh | 700 tested, 65% active | CHO-K1 CXCR6 PathHunter beta-arrestin, luminescence;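 active = mean inhibition over four retests above 40%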;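 note: receptor stimulated with 10 nM CXCL16 agonist; beta-galactosidase fragment complementation upon beta-arrestin recruitment to receptor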
Large screens that a line does not name were inactive (follow-up assays come after a bar, where shown). Rows were chosen to be rich in hits. Some 1.8% of all compounds tested hit in one or more screens of this group.

Cc1nnc(Sc2cc(NCCO)c([N+](=O)[O-])c3nonc23)s1	CCR6 antagonist 68.4, CXCR6 inh 71.2 (no result: APJ antag, APJ agonist) | CXCR6 confirm 75.5
CC(=O)OCC1OC(n2cc(F)c(=O)[nH]c2=O)C(OC(C)=O)C1OC(C)=O (centres undefined)	none
Clc1nc(-c2ccccn2)nc2scc(-c3ccccc3)c12	EBI2 antag 61.2, CXCR6 inh 51.3 | CXCR6 confirm inactive
CCCOc1ccc(CN(CCC#N)C(=S)NC(=O)c2ccccc2)cc1	CXCR6 inh 43.6 (no result: CCR6 antagonist) | CXCR6 confirm 59.4
N#CC(C#N)=C1C=CC=CN1/C(=C\c1ccco1)C(=O)c1ccccc1	EBI2 antag 77.7, CCR6 antagonist 100.0, CXCR6 inh 97.7, Beta2AR agonist 60.4 (no result: APJ antag, APJ agonist) | CXCR6 confirm 105.0
COc1ccc(C2OCC(C)([N+](=O)[O-])CO2)cc1 (centres undefined)	none (no result: APJ antag, APJ agonist)
CCN1C(=O)/C(=C2/C=Cc3ccccc3N2CC)SC1=S	none
COc1ccc(C(C(=O)NC2CCCCC2)N(C(=O)CCl)c2ccc(OC)cc2)cc1 (centres undefined)	none
O=[N+]([O-])c1ccc(N/N=C/c2sc(N3CCOCC3)nc2-c2ccccc2)c(S(=O)(=O)Nc2ccccc2Cl)c1	CCR6 antagonist 58.2, CXCR6 inh 54.4 (no result: APJ antag, APJ agonist) | CXCR6 confirm 59.7
COc1ccc(C(=O)/C(=C\c2ccco2)N2C=CC=CC2=C(C#N)C#N)cc1	EBI2 antag 54.0, CCR6 antagonist 100.2, APJ antag 85.6, CXCR6 inh 83.5, Beta2AR agonist 60.3 | CXCR6 confirm 102.9
CC1NC(=O)c2cc3ccccc3cc2-n2c1nc1ccccc1c2=O (centres undefined)	none (no result: CCR6 antagonist, APJ antag, APJ agonist, Beta2AR agonist)
CC(=O)c1ccc(OCC(=O)OCC(=O)c2ccc(S(=O)(=O)N3CCCCC3)cc2)cc1	CXCR6 inh 40.2 (no result: CCR6 antagonist, APJ antag, APJ agonist, Beta2AR agonist) | CXCR6 confirm inactive
COc1ccc(-c2nn(C)c(=O)c3ccccc23)cc1NC(=O)Cn1nc(C)c2ccccc2c1=O	CCR6 antagonist 65.9, CXCR6 inh 37.3, Beta2AR agonist 48.3 | CXCR6 confirm 46.6
COc1ccccc1NCC(=O)c1ccc(C)c(C)c1	CCR6 antagonist 81.9, CXCR6 inh 51.8 | CXCR6 confirm inactive
C/C(=N\NC(=O)C(c1ccccc1)c1ccccc1)c1ccccn1	CCR6 antagonist 105.3, APJ antag 74.9, CXCR6 inh 86.5, Beta2AR agonist 46.2 | CXCR6 confirm 107.7
O=C(CCl)c1ccc2c(c1)CCN2C(=O)C1CC1	none (no result: EBI2 antag, CCR6 antagonist, CXCR6 inh, Beta2AR agonist)
NC(=S)N/N=C/c1ncc(C(F)(F)F)cc1Cl	CCR6 antagonist 74.3, APJ antag 58.1, CXCR6 inh 60.7 | CXCR6 confirm 89.9
O=C(Nc1ccccc1)c1nnsc1S(=O)c1ccc(Cl)cc1 (centres undefined)	CCR6 antagonist 101.1, CXCR6 inh 89.2 | CXCR6 confirm 96.7
CC(=O)Nc1ccc(C(=O)OCC(=O)c2cccc([N+](=O)[O-])c2)cc1	none
NNC(=O)c1cccc(COc2ccc3c(c2)CCC3)c1	CXCR6 inh 49.3 | CXCR6 confirm inactive
Cc1cc(C)c2c(=O)n(CC(=O)NC3CCCC3)sc2n1	CXCR6 inh 99.3 | CXCR6 confirm inactive
O=[N+]([O-])c1c(NCCO)cc(N2CCCCCC2)c2nonc12	none
COc1ccc([C@@H]2CC=C(C(=O)O)[C@H](c3ccccc3F)N2S(=O)(=O)c2ccccc2C)cc1	none
Cc1ccc(CSc2nnc(-c3ccncc3)o2)c(C)c1	none
Cc1ncc([N+](=O)[O-])n1CCO	none
CC(C)(C)Nc1c(-c2ccc(O)cc2)nc2ccc(Cl)cn12	none
Cc1cccc(OCC(=O)N2CCC3(CC2)CC(=O)c2ccccc2O3)c1	none
CCN(C(=O)C(C)OC(=O)C1C(C(=O)OC)=C(C)NC(C)=C1C(=O)OC)c1ccccc1 (centres undefined)	none
COc1ccc(C(C#N)=C2C=CC(=NO)C=C2)cc1	none
O=C(O)C1CCc2sc3[nH]c(=S)n(-c4ccccc4)c(=O)c3c21 (centres undefined)	CXCR6 inh 43.8 | CXCR6 confirm inactive
Cc1ccc(NC(=O)CN(C)C(=O)Cn2nnc(-c3ccccc3C)n2)cc1	none
Nn1c(SCC(=O)Nc2cccc(Br)c2)nnc1C1CC1	none
Cc1cccc(NC(=O)C(C)Sc2nc3nc(C)cc(C)n3n2)c1 (centres undefined)	none
Cc1nnc(Sc2cc(NCCCO)c([N+](=O)[O-])c3nonc23)s1	CCR6 antagonist 92.2, CXCR6 inh 66.8, Beta2AR agonist 42.6 (no result: APJ antag, APJ agonist) | CXCR6 confirm 99.8
CC(NC(=O)c1ccco1)C(=O)N1CCN(c2cccc(C(F)(F)F)c2)CC1 (centres undefined)	none
NS(=O)(=O)c1ccc(CNC(=O)NC23CC4CC(CC(C4)C2)C3)cc1	CXCR6 inh 61.3 | CXCR6 confirm inactive
O=C1/C(=C\c2cccc(O)c2)SC(=S)N1Cc1ccccc1	none
C/C(=N\NC(=O)C1COc2ccccc2O1)c1ccccn1 (centres undefined)	CCR6 antagonist 77.8, APJ antag 58.5, CXCR6 inh 75.1 | CXCR6 confirm 68.3
CC1(c2ccccc2)CC(C)(C)N(C(N)=O)c2ccccc21 (centres undefined)	none
CCN(CC(=O)NC(C)(C)C)C(=O)COc1c(Cl)cc(Cl)c2ccc(C)nc12	CXCR6 inh 32.8 (no result: CCR6 antagonist) | CXCR6 confirm inactive
C=C1C(=O)C23CCC4C(C)(C(=O)OC)CCCC4(C)C2CCC1(O)C3 (centres undefined)	EBI2 antag 77.5, CCR6 antagonist 86.0, CXCR6 inh 79.0, Beta2AR agonist 95.6 (no result: APJ antag, APJ agonist) | CXCR6 confirm 89.1
C#CCNC(=O)C[C@@H]1C[C@@]2(C(=O)OCC)CCCC=C2N(Cc2ccc3c(c2)OCO3)C1=O	none (no result: CCR6 antagonist, APJ antag, APJ agonist, Beta2AR agonist)
COc1cc(/C=C2\SC(=O)N(c3ccc(Cl)cc3)C2=O)cc([N+](=O)[O-])c1O	CCR6 antagonist 77.4, CXCR6 inh 46.4 (no result: APJ antag, APJ agonist) | CXCR6 confirm 56.4
CC1=C(C)CC2C(C1)C(=O)c1ccc(Br)cc1S2(=O)=O (centres undefined)	CCR6 antagonist 84.3, CXCR6 inh 71.5 | CXCR6 confirm 41.4
O=S1(=O)C[C@H](N2CCOCC2)[C@@H](COCc2ccccc2)N1	none (no result: CCR6 antagonist, APJ antag, APJ agonist, Beta2AR agonist)
Cc1ccc(OCC(=O)NNC(=S)NC(=O)C2CC2)c(C)c1	CXCR6 inh 45.0 (no result: CCR6 antagonist) | CXCR6 confirm 41.3
CC(=O)Nc1cccc(OCC(O)Cn2c(C)nc3ccccc32)c1 (centres undefined)	CXCR6 inh 40.5 | CXCR6 confirm inactive
CC(C)c1ccc(CN2CCC(Oc3ccc(C(=O)N4CCCC4)cc3)CC2)cc1	none
CN(CC(=O)Nc1cc(S(=O)(=O)N2CCCC2)ccc1Cl)Cc1cccs1	CXCR6 inh 28.7 | CXCR6 confirm 51.5
COc1ccc(/C=C(/C(=O)c2cccs2)N2C=CC=CC2=C(C#N)C#N)cc1	CCR6 antagonist 83.8, CXCR6 inh 61.8, Beta2AR agonist 77.4 (no result: APJ antag, APJ agonist) | CXCR6 confirm 57.4
